Keap1-Nrf2 PPI = inhibitors of human Keap1-Nrf2 protein-protein interaction | Q14145 | Keap1 Kelch-Nrf2 peptide fluorescence polarization, 1536-well | inhibition, % at 9.4 µM | 340,000 compounds, 0.15% hits; in the data active means inhibition above about 12%;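 further: human Keap1 Kelch domain with fluorescein labeled Nrf2 9mer peptide probe; higher means more block of Keap1 binding to Nrf2 peptide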
cardiac RTF act = increases calcium sensitivity of human cardiac regulated thin filaments. P19429+P45379. IANBD-labeled TnC RTF fluorescence at EC20 calcium; 0% EC20 calcium, 100% full calcium. activation, % at 7.2 µM. 340,000 compounds, 0.24% hits. AID 493008;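 active means activation above the mean over all tested compounds plus 3 SD, cut at about 30% in these data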;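 further: rise in fluorescence read as greater calcium sensitivity of cardiac thin filaments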
Tn7 DDE FP = inhibitors of Tn7 peptide binding to human fibrin DD(E). P02675. FP displacement of FITC-Tn7 peptide from fibrin DD(E); 0% = median of compound wells per plate. inhibition, % at 8.3 µM. 370,000 compounds, 0.13% hits;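 active means inhibition above the mean of compounds falling within the control limits plus 3 SD of them, cut at about 14% in these data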
Target sequence (P02675 whole entry, looked up): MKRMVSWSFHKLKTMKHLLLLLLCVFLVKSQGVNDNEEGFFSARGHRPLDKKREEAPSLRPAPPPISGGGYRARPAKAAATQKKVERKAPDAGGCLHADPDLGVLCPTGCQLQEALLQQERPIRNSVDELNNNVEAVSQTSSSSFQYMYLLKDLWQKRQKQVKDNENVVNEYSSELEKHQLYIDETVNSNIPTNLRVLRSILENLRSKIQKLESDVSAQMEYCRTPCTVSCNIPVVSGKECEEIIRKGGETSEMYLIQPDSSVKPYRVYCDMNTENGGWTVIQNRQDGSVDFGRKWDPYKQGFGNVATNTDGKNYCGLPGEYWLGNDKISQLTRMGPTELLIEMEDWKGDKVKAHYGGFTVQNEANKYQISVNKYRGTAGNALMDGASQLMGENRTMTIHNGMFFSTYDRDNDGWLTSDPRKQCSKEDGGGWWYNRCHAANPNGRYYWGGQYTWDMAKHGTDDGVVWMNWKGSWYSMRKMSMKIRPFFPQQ
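Measure: % inhibition scaled between sample-field median and high-control FP; Test system: human fibrin DD(E); Quantity: 2 µM final DD(E) protein; Doses: one dose, 8.3 µM nominal; Schedule: compound with protein 10 min, then 3 h after probe, room temperature; Detection: fluorescence polarization; Medium: Tris buffer with calcium and detergent, pH 7.8.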
C-LANA FP = inhibitors of KSHV LANA C-terminal domain DNA binding; inhibition, % at 9 µM; 340,000 compounds, 0.078% hits; AID 504423; MBP-C-LANA/FAM-LBS DNA binding, fluorescence polarization;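 active means highest replicate inhibition at or above 60% at 9 µM, even if other replicates fall short; inactive means all replicates below 60% inhibition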
Tn6 DDE FP = inhibitors of Tn6 peptide binding to human fibrin DD(E). P02675. Fibrin DD(E) TRITC-Tn6 fluorescence polarization displacement. inhibition, % at 8.3 µM. 370,000 compounds, 0.21% hits;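 active means inhibition above a per-campaign cutoff: mean of compounds within control limits plus 3 SD, cut at about 15% in these data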
Cardiac RTF inh = cardiac RTF calcium desensitization. P19429+P45379. 340,000 compounds, 0.12% hits. IANBD-labeled cardiac RTF, Ca2+ fluorescence. inhibition, % at 7.15 µM;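 active means inhibition above the mean inhibition of all tested compounds plus 3 SD, cut at about 17% in these data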;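 further: assay run at fixed EC70 calcium of 1.6 mM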
Keap1 Kelch bind = Keap1 (human) Kelch domain binding; shares compounds with Keap1-Nrf2 PPI; Keap1 Kelch thermal shift, delta Tm; active compounds read high; max delta Tm, degrees C; 400 compounds, 8% hits; AID 651823; in the data active means max delta Tm above about 0.48 degrees C
Sypro dye melt = counter-screen for Keap1 thermal shift hits: dye-only artifacts; AID 651858; Sypro Orange dye-only thermal melt, no protein, delta Tm; top dose 26 µM; shares compounds with Keap1-Nrf2 PPI; 140 tested, under 10 active; delta Tm, degrees C (test concentration not listed);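 active means at highest dose tested, delta Tm positive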
DDE Tn7 confirm = DD(E)-Tn7 binding inhibition, FP confirmation; shares compounds with Tn7 DDE FP; FP displacement of TRITC-Tn7 peptide from DD(E); 0% set at plate's compound-well median; inhibition, % at 8.3 µM; 460 compounds, 5% hits; AID 720628;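 active means inhibition above the campaign cutoff, the mean of compounds within control limits plus 3 SD, cut at about 14% in these data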;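 further: displacers lower polarization since freed probe rises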
DDE Tn7 FP ctr = DD(E)-Tn7 binding inhibition, counter-screen; shares compounds with Tn7 DDE FP; fibrin DD(E), TRITC-Tn7 probe displacement, fluorescence polarization; inhibition, % at 8.3 µM; 460 compounds, 3% hits;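 active means inhibition above the cutoff, the mean of compounds lying between the control bounds plus 3 SD of those compounds, cut at about 17% in these data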
Tn6 DDE ctr = counter-screen hit for Tn6 peptide-fibrin DD(E) binding disruption | shares compounds with Tn6 DDE FP | TRITC-Tn6 fluorescence polarization displacement; 0% = median of compound wells, not DMSO | AID 720621 | inhibition, % at 8.3 µM | 680 compounds, 2% hits;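 active means inhibition above the mean of test compounds lying between the control limits plus 3 SD of those, cut at about 14% in these data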
DDE Tn6 confirm = DD(E)-Tn6 binding inhibition, FP confirmation | shares compounds with Tn6 DDE FP | FP displacement of TRITC-Tn6 peptide from DD(E); 0% = per-plate median of test wells | inhibition, % at 8.3 µM | 680 compounds, 10% hits;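 active means inhibition above the mean of compounds lying within the control limits plus 3 SD, cut at about 16% in these data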
Hits are given with their value; – = inactive; · = no result given; + = active, no number. A selection: hits, their analogues and other compounds. The true share with any hit is near 0.73%.

SMILES	Keap1-Nrf2 PPI	cardiac RTF act	Tn7 DDE FP	C-LANA FP	Tn6 DDE FP	Cardiac RTF inh	others
CCOC(=O)C(O)(c1ccc(NC(=O)NC2CCCCC2)cc1)C(F)(F)F (centres undefined)	–	–	–	–	17	–	Tn6 DDE ctr=–;DDE Tn6 confirm=–
CN1CC=C2C(C#N)=C(N)C(C#N)(C#N)C(c3ccncc3)C2C1 (centres undefined)	15	–	·	–	·	–	Keap1 Kelch bind=–;Sypro dye melt=–
Nc1ccc2c3c(cccc13)-c1ccccc1-2	22	359	–	–	–	–	Keap1 Kelch bind=–;Sypro dye melt=–
COC1CC2C=C(C)C=CC=CC(=O)NC(c3ccccc3)CC=CCCC(O)CC(=O)C2=C1O (centres undefined)	·	·	–	·	–	·
Cc1cc(C=C2C(=O)NC(=O)NC2=O)c(C)n1-c1cccnc1	12	–	–	–	–	–	Keap1 Kelch bind=–
CCCC(=O)N1c2ccc(Cl)cc2C(c2ccccc2)=NCC1C(=O)NC(C)(C)C (centres undefined)	·	·	–	·	–	·
O=C(NCCN1CCC2(CC1)C(=O)NCN2c1ccccc1)c1ccc(Cl)cc1	·	·	–	·	–	·
CC[C@@H](CO)NC(=O)[C@@H]1C=C2c3cccc4[nH]cc(c34)C[C@H]2N(C)C1	–	–	16	–	–	–	DDE Tn7 confirm=–;DDE Tn7 FP ctr=–
C[N+]1=C(/C=C/Nc2ccccc2)C(C)(C)c2ccccc21	–	–	–	–	–	–
Cc1ccc2c(c1)[C@@H]1CN(C)CC[C@@H]1N2C(=O)Nc1cccc(C(F)(F)F)c1	–	–	–	–	17	–	Tn6 DDE ctr=–;DDE Tn6 confirm=–
C[n+]1c2ccccc2nc2ccc(NCCO)cc21	–	–	–	–	+	–	Tn6 DDE ctr=–;DDE Tn6 confirm=122
CNC(=S)N1CCN(CCN=Cc2c(O)n(-c3ccc(C)cc3)c(=S)[nH]c2=O)CC1	–	–	–	–	–	–
COC(=O)CC1(CC(=O)OC)C(=O)NC(=O)NC1=O	–	–	–	–	18	–	Tn6 DDE ctr=–;DDE Tn6 confirm=–
CN1CCN(c2ccc([N+](=O)[O-])c3no[n+]([O-])c23)CC1	55	282	–	82	–	–	Keap1 Kelch bind=–;Sypro dye melt=–
CCOC(=O)CC[C@@H]1CC[C@]2(CCCN(Cc3cccnc3)C2)O1	·	·	–	·	–	·
COC(=O)C(O)(c1ccc(N=Cc2ccccc2O)c(C)c1)C(F)(F)F (centres undefined)	–	–	16	–	–	–	DDE Tn7 confirm=–;DDE Tn7 FP ctr=–
CC(=O)C1=C(C)OC2=C(C(=O)CCC2)[C@@]12C(=O)N(C)c1ccccc12	·	·	–	·	–	·
Cc1cc(N2CCNC[C@H]2C)ccc1N1CC[C@H](O)C1	·	·	–	·	–	·
ClCCNc1nc2ccc(Cl)cc2[nH]1	–	–	14	–	–	–	DDE Tn7 confirm=–;DDE Tn7 FP ctr=–
CCN1/C(=C/C=C/C2=[N+](CC)c3ccccc3C2(C)C)C(C)(C)c2ccccc21	·	·	–	·	+	·	Tn6 DDE ctr=–;DDE Tn6 confirm=93
O=C(CN1C(=O)[C@@H](Cc2ccc(O)cc2)N=C(c2ccccc2)c2ccccc21)NC1CCCCC1	·	·	–	·	–	·
CC(C)OC(=O)C1C(c2ccc(I)cc2)CC2CCC1N2C (centres undefined)	·	·	–	·	–	·
CNc1ccc2nc3ccccc3[n+](C)c2c1	–	–	–	–	+	–	Tn6 DDE ctr=–;DDE Tn6 confirm=94
Cc1ccc2cc(C=C(C#N)C#N)c(Cl)nc2c1	–	–	15	–	–	–	DDE Tn7 confirm=–;DDE Tn7 FP ctr=–
Cc1ccc2c(c1)C1CN(C)CCC1N2C(=O)Nc1cccc(C(F)(F)F)c1 (centres undefined)	–	–	–	–	–	–
SMILES	Keap1-Nrf2 PPI	cardiac RTF act	Tn7 DDE FP	C-LANA FP	Tn6 DDE FP	Cardiac RTF inh	others
O=C1C(=O)c2ccccc2-c2ccccc21	–	–	–	–	–	–
Cc1cccc(-n2c(O)c(C=NCCN3CCNCC3)c(=O)[nH]c2=S)c1	–	–	–	–	16	–	Tn6 DDE ctr=–;DDE Tn6 confirm=–
CC[C@]12CCN(CC3(O)CC3)C(Cc3ccc(O)cc31)C2(C)C	·	·	–	·	–	·
CN(C)c1ccc(/C=C/C=C2/C(=O)NC(=O)N(c3ccccc3)C2=O)cc1	–	–	–	–	23	–	Tn6 DDE ctr=–;DDE Tn6 confirm=40
CCCCc1ccc(C(=O)O)nc1	66	–	–	67	–	–	Keap1 Kelch bind=–
CC(NC(=O)OCc1ccccc1)P(=O)(Oc1ccccc1)Oc1ccccc1 (centres undefined)	·	·	–	·	–	·
Cc1ccc(OC(=O)N(C)C[C@H]2OCc3cnnn3CCCC(=O)N([C@@H](C)CO)C[C@@H]2C)cc1	·	·	–	·	–	·
CCCCn1c(O)c(C(CC)=Nc2ccc(C(=O)O)cc2)c(=O)[nH]c1=O	–	–	15	–	–	–	DDE Tn7 confirm=–;DDE Tn7 FP ctr=–
COC(=O)CC1(CC(=O)OC)C(=O)N(c2ccccc2)C(=O)N(c2ccccc2)C1=O	–	–	–	–	–	–
COC(=O)C(O)(c1ccc(NC(=O)c2cccs2)c(C)c1)C(F)(F)F (centres undefined)	–	–	–	–	–	–
